Measurements taken from ChEMBL document CHEMBL5030505, “Assessment of NR4A Ligands That Directly Bind and Modulate the Orphan Nuclear Receptor Nurr1” (J Med Chem, 2020).

Tests used:
Assay type in all cases: cell-based
[1] = molecular target: Nuclear receptor subfamily 4 group A member 2 (Homo sapiens) (UniProt P43354); assay: Modulation of full length human Nurr1 expressed in SKNBE(2) cells co-transfected with luciferase reporter plasmid harboring NBRE response element assessed as increase in luciferase activity incubated for 18 hrs by luciferase reporter-gene assay; conditions: SKNBE2, filed as modulator
Summary of the method: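 Transfection of SK-N-BE(2)-C cells (1:1 EMEM/F12, 10% FBS, 37°C, 5% CO2) used full-length Nurr1 alone (2 μg, no RXRα) with 3xNBRE- or 3xNurRE-luciferase reporter (6 μg) for 18 h. Cells were replated at 10,000/well for 4 h, then exposed to ligand or vehicle in quadruplicate for 18 h. Luminescence was expressed as fold over vehicle, as mean ± s.e.m. (n=4) from 2 independent experiments, one-way ANOVA against vehicle.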

[2] = molecular target: Nuclear receptor subfamily 4 group A member 2 (Homo sapiens) (UniProt P43354); assay: Modulation of full length human Nurr1 expressed in PC12 cells co-transfected with RXRalpha and luciferase reporter plasmid harboring NurRE response element assessed as increase in luciferase activity incubated for 18 hrs by luciferase reporter-gene assay; conditions: PC-12, filed as modulator
Summary of the method: (§1)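 PC12 cells were grown at 37°C and 5% CO2 in […] medium with 15% horse serum and 2.5% FBS. They were transfected with full-length Nurr1 (1 μg) plus full-length RXRα (1 μg) and 3xNBRE- or 3xNurRE-luciferase reporter (6 μg) for 18 h, then replated at 10,000 cells/well for 4 h. Ligand or vehicle (water, ethanol or DMSO) was added in quadruplicate for 18 h. Luminescence was read as fold change over vehicle. Results are mean ± s.e.m., n=4, from 2 independent experiments, analysed by one-way ANOVA against vehicle.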

[3] = molecular target: Nuclear receptor subfamily 4 group A member 2 (Homo sapiens) (UniProt P43354); assay: Modulation of full length human Nurr1 expressed in PC12 cells co-transfected with RXRalpha and luciferase reporter plasmid harboring NBRE response element assessed as increase in luciferase activity incubated for 18 hrs by luciferase reporter-gene assay; conditions: PC-12, filed as modulator; summary of the method: as §1
[4] = molecular target: Nuclear receptor subfamily 4 group A member 2 (Homo sapiens) (UniProt P43354); assay: Modulation of full length human Nurr1 expressed in PC12 cells co-transfected with luciferase reporter plasmid harboring NBRE response element assessed as increase in luciferase activity incubated for 18 hrs by luciferase reporter-gene assay; conditions: PC-12, filed as modulator
Summary of the method: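 Here PC12 cells (FK-12 medium, 15% horse serum, 2.5% FBS, 37°C, 5% CO2) received full-length Nurr1 (2 μg) without RXRα, plus 3xNBRE- or 3xNurRE-luciferase reporter (6 μg), for 18 h. Cells were replated at 10,000/well for 4 h, then treated with ligand or vehicle in quadruplicate for 18 h. Luciferase luminescence was normalized to vehicle-treated cells. Results are mean ± s.e.m. (n=4) from 2 independent experiments, with one-way ANOVA against vehicle.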

[5] = molecular target: Nuclear receptor subfamily 4 group A member 2 (Homo sapiens) (UniProt P43354); assay: Modulation of full length human Nurr1 expressed in HEK293T cells co-transfected with luciferase reporter plasmid harboring NurRE response element assessed as increase in luciferase activity incubated for 18 hrs by luciferase reporter-gene assay; conditions: filed as modulator
Summary of the method: (§2)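 Full-length Nurr1 plasmid, alone (2 μg) or 1 μg plus full-length RXRα (1 μg), cotransfected with 3xNBRE- or 3xNurRE-luciferase reporter (6 μg) using Lipofectamine 2000, 18 h. Cells replated at 10,000/well for 4 h. Four ligand concentrations, or vehicle (water, ethanol or DMSO), added in quadruplicate for 18 h. Luciferase read. Fold change vs vehicle, mean ± s.e.m., one-way ANOVA vs vehicle.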

[6] = molecular target: Nuclear receptor subfamily 4 group A member 2 (Homo sapiens) (UniProt P43354); assay: Modulation of full length human Nurr1 expressed in HEK293T cells co-transfected with luciferase reporter plasmid harboring NBRE response element assessed as increase in luciferase activity incubated for 18 hrs by luciferase reporter-gene assay; conditions: filed as modulator; summary of the method: as §2
[7] = molecular target: Nuclear receptor subfamily 4immunitygroup A member 1 (Homo sapiens) (UniProt P22736); assay: Modulation of full length human Nur77 expressed in SK-N-BE(2) cells co-transfected with luciferase reporter plasmid harboring NBRE response element assessed as increase in luciferase activity incubated for 18 by luciferase reporter gene assay; conditions: SKNBE2, filed as modulator, time 18.0 hrs
Summary of the method: (§3)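 Cells seeded at 1.5 million per 10-cm dish. Next day they were transfected (Lipofectamine 2000) with full-length Nur77 or NOR-1 expression plasmid, either alone (2 μg) or 1 μg plus full-length RXRα (1 μg), and 3xNBRE- or 3xNurRE-luciferase reporter (6 μg), 18 h. Cells replated at 10,000/well, 4 h, then ligand dose response added in quadruplicate for 18 h. Luciferase luminescence read.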

[8] = molecular target: Nuclear receptor subfamily 4 group A member 3 (Homo sapiens) (UniProt Q92570); assay: Modulation of full length human NOR1 expressed in SK-N-BE(2) cells co-transfected with RXRalpha and luciferase reporter plasmid harboring NurRE response element assessed as increase in luciferase activity incubated for 18 by luciferase reporter gene assay; conditions: SKNBE2, filed as modulator, time 18.0 hrs; summary of the method: as §3
[9] = molecular target: Nuclear receptor subfamily 4 group A member 3 (Homo sapiens) (UniProt Q92570); assay: Modulation of full length human NOR1 expressed in SK-N-BE(2) cells co-transfected with RXRalpha and luciferase reporter plasmid harboring NBRE response element assessed as increase in luciferase activity incubated for 18 by luciferase reporter gene assay; conditions: SKNBE2, filed as modulator, time 18.0 hrs; summary of the method: as §3
[10] = molecular target: Nuclear receptor subfamily 4 group A member 3 (Homo sapiens) (UniProt Q92570); assay: Modulation of full length human NOR1 expressed in HEK293 cells co-transfected with luciferase reporter plasmid harboring NBRE response element assessed as increase in luciferase activity incubated for 18 hrs by luciferase reporter gene assay; conditions: filed as modulator
Summary of the method: (§4)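 Full-length NOR-1 plasmid was transfected via Lipofectamine 2000, either alone (2 μg) or at 1 μg with full-length RXRα (1 μg). It was paired with a 3xNBRE or 3xNurRE luciferase reporter (6 μg), 8 μg total DNA, for 18 h. Cells were replated at 10,000/well for 4 h, then given a full ligand dose response or vehicle in quadruplicate for 18 h. Luciferase was read; no EC50/IC50 was fitted.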

[11] = molecular target: Nuclear receptor subfamily 4immunitygroup A member 1 (Homo sapiens) (UniProt P22736); assay: Modulation of full length human Nur77 expressed in SK-N-BE(2) cells co-transfected with RXRalpha and luciferase reporter plasmid harboring NurRE response element assessed as increase in luciferase activity incubated for 18 by luciferase reporter gene assay; conditions: SKNBE2, filed as modulator, time 18.0 hrs; summary of the method: as §3
[12] = molecular target: Nuclear receptor subfamily 4immunitygroup A member 1 (Homo sapiens) (UniProt P22736); assay: Modulation of full length human Nur77 expressed in PC12 cells co-transfected with RXRalpha and luciferase reporter plasmid harboring NurRE response element assessed as increase in luciferase activity incubated for 18 by luciferase reporter gene assay; conditions: PC-12, filed as modulator, time 18.0 hrs; summary of the method: as §3
[13] = molecular target: Nuclear receptor subfamily 4 group A member 3 (Homo sapiens) (UniProt Q92570); assay: Modulation of full length human NOR1 expressed in PC12 cells co-transfected with luciferase reporter plasmid harboring NBRE response element assessed as increase in luciferase activity incubated for 18 by luciferase reporter gene assay; conditions: PC-12, filed as modulator, time 18.0 hrs; summary of the method: as §4
[14] = molecular target: Nuclear receptor subfamily 4 group A member 3 (Homo sapiens) (UniProt Q92570); assay: Modulation of full length human NOR1 expressed in PC12 cells co-transfected with luciferase reporter plasmid harboring NurRE response element assessed as increase in luciferase activity incubated for 18 by luciferase reporter gene assay; conditions: PC-12, filed as modulator, time 18.0 hrs; summary of the method: as §4
[15] = molecular target: Nuclear receptor subfamily 4 group A member 3 (Homo sapiens) (UniProt Q92570); assay: Modulation of full length human NOR1 expressed in PC12 cells co-transfected with RXRalpha and luciferase reporter plasmid harboring NBRE response element assessed as increase in luciferase activity incubated for 18 by luciferase reporter gene assay; conditions: PC-12, filed as modulator, time 18.0 hrs; summary of the method: as §4

Chain of Nuclear receptor subfamily 4immunitygroup A member 1 (Homo sapiens) (P22736 whole entry): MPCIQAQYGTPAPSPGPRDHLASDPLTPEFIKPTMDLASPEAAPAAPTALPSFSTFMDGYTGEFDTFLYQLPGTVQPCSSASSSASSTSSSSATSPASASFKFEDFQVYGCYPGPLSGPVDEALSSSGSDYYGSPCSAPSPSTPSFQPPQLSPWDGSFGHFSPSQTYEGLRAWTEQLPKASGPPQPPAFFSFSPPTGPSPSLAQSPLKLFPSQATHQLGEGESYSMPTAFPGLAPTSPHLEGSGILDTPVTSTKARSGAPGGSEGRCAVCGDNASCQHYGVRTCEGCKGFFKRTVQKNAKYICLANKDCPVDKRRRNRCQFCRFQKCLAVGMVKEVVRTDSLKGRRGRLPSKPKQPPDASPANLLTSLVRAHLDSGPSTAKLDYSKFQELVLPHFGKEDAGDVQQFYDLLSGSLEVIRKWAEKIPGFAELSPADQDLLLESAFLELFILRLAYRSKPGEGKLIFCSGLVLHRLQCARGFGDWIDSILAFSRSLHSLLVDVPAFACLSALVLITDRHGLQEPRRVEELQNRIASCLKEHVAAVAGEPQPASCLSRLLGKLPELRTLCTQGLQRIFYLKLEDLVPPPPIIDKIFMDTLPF
Chain of Nuclear receptor subfamily 4 group A member 3 (Homo sapiens) (Q92570 whole entry): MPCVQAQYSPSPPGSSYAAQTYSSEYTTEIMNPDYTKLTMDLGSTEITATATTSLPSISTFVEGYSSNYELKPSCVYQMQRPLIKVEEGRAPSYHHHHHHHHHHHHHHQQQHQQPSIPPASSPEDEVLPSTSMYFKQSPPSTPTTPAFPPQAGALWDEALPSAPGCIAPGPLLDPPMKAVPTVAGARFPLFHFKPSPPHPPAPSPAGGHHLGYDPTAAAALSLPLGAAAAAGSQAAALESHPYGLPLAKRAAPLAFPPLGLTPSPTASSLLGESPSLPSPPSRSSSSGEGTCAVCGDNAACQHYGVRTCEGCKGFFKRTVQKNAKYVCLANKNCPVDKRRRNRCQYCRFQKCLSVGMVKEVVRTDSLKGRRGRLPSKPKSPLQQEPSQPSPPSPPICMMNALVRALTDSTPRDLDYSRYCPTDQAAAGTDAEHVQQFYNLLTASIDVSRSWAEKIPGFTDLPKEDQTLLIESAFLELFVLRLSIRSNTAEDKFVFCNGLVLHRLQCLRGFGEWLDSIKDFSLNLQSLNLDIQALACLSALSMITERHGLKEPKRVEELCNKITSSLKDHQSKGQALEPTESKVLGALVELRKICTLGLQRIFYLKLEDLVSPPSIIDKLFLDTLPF
Chain of Nuclear receptor subfamily 4 group A member 2 (Homo sapiens) (P43354 whole entry): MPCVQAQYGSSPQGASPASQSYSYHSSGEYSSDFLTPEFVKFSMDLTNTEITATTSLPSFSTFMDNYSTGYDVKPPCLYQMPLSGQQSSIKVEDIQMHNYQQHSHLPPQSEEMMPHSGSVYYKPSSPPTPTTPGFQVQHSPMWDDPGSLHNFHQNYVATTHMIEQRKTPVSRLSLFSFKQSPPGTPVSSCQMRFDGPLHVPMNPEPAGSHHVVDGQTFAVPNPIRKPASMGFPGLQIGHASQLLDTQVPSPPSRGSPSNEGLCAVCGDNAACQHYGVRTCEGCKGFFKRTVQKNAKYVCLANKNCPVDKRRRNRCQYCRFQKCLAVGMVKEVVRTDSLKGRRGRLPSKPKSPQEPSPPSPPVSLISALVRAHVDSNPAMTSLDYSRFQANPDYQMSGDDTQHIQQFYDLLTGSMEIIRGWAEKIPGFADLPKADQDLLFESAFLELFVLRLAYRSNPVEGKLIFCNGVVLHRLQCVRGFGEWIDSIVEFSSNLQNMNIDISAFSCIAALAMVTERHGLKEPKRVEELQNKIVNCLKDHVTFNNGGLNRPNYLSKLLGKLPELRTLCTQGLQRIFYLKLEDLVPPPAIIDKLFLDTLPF

Row | Activity [1] | Activity [2] | Activity [3] | Activity [4] | Activity [5] | Activity [6] | Activity [7] | Activity [8] | Activity [9] | Activity [10] | Activity [11] | Activity [12] | Activity [13] | Activity [14] | Activity [15] | SMILES
1 | Dose-Dependent Effect | Dose-Dependent Effect | Dose-Dependent Effect | Dose-Dependent Effect | Dose-Dependent Effect | Dose-Dependent Effect | Dose-Dependent Effect | Dose-Dependent Effect | Dose-Dependent Effect | Dose-Dependent Effect | Dose-Dependent Effect | Dose-Dependent Effect | Dose-Dependent Effect | Dose-Dependent Effect | Dose-Dependent Effect | CCCCCCCC(=O)c1c(O)cc(O)cc1CC(=O)OCC [CYTOSPORONE B]
2 | Dose-Dependent Effect | Dose-Dependent Effect | Dose-Dependent Effect | Dose-Dependent Effect | Dose-Dependent Effect | Dose-Dependent Effect | Dose-Dependent Effect | Dose-Dependent Effect | Dose-Dependent Effect | Dose-Dependent Effect | Dose-Dependent Effect | Dose-Dependent Effect | Dose-Dependent Effect | Dose-Dependent Effect | Dose-Dependent Effect | CCN(CC)CCCC(C)Nc1ccnc2cc(Cl)ccc12 (stereo not given) [CHLOROQUINE]
3 | Dose-Dependent Effect | Dose-Dependent Effect | Dose-Dependent Effect | Dose-Dependent Effect | Dose-Dependent Effect | Dose-Dependent Effect | Dose-Dependent Effect | Dose-Dependent Effect | Dose-Dependent Effect | Dose-Dependent Effect | Dose-Dependent Effect | Dose-Dependent Effect | Dose-Dependent Effect | Dose-Dependent Effect | Dose-Dependent Effect | CCN(CC)Cc1cc(Nc2ccnc3cc(Cl)ccc23)ccc1O [AMODIAQUINE]
